The results in this text go back to ChEMBL document CHEMBL1127821 (J Med Chem, 1994).

Bounds are passed on as bounds.

Assay [1] has as its target T1, Sodium-dependent dopamine transporter (Rattus norvegicus, UniProt P23977). As to the kind of experiment: Inhibition of [125I]RTI-55 binding to dopamine transport sites in rat striatal membranes. Type of assay: cell membranes, Membrane.
Assay [2] has as its target Sodium-dependent serotonin transporter (Rattus norvegicus, UniProt P31652). As to the kind of experiment: Inhibition of [3H]paroxetine binding to serotonin transport sites in rat frontal cortex membranes. Type of assay: cell membranes, Membrane. The method in brief: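 Frontal cortex from male Sprague-Dawley rats, homogenized in 50 mM Tris-HCl/120 mM NaCl/5 mM KCl pH 7.4 and washed twice at 48000g. […] Filtered on GF/B presoaked in 0.05% polyethyleneimine. Nonspecific binding with 10 μM fluoxetine.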

For assay [3], the target named is T1, Sodium-dependent dopamine transporter. Kind of assay: The potency of the [125I]RTI-55 for Dopamine transporter site.

Chain of Sodium-dependent serotonin transporter (P31652 whole entry): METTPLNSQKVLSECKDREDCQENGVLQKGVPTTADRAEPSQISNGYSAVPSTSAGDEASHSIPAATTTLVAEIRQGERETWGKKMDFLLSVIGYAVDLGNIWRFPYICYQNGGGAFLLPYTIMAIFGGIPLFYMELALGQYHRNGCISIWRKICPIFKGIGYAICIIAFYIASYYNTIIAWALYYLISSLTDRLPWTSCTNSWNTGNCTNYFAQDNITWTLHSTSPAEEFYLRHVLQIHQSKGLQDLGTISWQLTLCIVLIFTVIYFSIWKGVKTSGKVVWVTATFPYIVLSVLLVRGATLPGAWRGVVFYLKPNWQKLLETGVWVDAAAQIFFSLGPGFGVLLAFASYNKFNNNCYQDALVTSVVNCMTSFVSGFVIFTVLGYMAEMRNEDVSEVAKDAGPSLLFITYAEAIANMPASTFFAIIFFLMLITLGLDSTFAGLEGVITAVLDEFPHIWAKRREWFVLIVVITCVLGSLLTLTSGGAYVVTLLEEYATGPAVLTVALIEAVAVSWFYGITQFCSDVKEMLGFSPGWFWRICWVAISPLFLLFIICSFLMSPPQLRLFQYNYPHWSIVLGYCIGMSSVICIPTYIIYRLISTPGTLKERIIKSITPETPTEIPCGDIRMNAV
T1 sequence (P23977 whole entry): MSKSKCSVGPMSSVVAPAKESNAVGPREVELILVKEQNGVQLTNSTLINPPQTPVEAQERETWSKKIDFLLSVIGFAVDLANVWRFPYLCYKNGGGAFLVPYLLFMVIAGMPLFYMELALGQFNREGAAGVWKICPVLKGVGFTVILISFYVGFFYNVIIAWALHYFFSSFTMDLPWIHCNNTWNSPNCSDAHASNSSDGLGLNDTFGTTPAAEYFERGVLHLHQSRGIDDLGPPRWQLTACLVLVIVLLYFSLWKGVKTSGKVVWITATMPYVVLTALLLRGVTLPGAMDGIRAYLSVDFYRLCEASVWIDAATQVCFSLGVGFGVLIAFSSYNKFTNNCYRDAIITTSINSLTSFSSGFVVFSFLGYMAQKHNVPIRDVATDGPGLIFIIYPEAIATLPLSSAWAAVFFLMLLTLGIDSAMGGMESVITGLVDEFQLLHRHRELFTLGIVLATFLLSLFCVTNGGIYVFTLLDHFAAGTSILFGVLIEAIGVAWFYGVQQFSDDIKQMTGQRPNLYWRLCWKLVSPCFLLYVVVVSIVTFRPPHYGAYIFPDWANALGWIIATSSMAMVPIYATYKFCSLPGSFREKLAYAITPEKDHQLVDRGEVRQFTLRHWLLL

Compound `CCC(=O)C1C(c2ccc(C(C)(C)C)cc2)CC2CCC1N2C` (stereo unspecified) returned an IC50 in assay [1] of 2120 nM. Besides, the Ki in assay [2] was found to be 1770 nM.
In the same order, the values of `CCC(=O)C1C(c2ccc(-c3ccccc3)cc2)CC2CCC1N2C` (stereo unspecified) are 2.29 nM and 4.31 nM.
In assay [1], `CC(=O)C1C(c2ccc(F)cc2)CC2CCC1N2C` (stereo unspecified) came in with an IC50 of 70.8 nM. In assay [2], this compound registered a Ki of 857 nM.
On the same counts, the results for `CC(=O)C1C(c2ccc3ccccc3c2)CC2CCC1N2C` (stereo unspecified) are 0.28 nM and 1.06 nM.
In assay [1], `CC(=O)C1C(c2ccc(C)cc2)CC2CCC1N2C` (stereo unspecified) gave an IC50 of 9.8 nM. Besides, in assay [2], the Ki was 122 nM.
In the same order, the values of `CCC(=O)C1C(c2ccc(F)cc2)CC2CCC1N2C` (stereo unspecified) are 15.3 nM and 630 nM.
With `CC(=O)C1C(c2cccc3ccccc23)CC2CCC1N2C` (stereo unspecified), the Ki in assay [2] is 25.6 nM.
With `CCOC(=O)C1C(c2ccc(I)cc2)CC2CCC1N2C` (stereo unspecified), the Kd in assay [3] was found to be 1 nM.
Turning to `CCC(=O)C1C(c2ccccc2)CC2CCC1N2C` (stereo unspecified), the Ki in assay [2] turned out to be 1010 nM.
`CCc1ccc(C2CC3CCC(C2C(C)=O)N3C)cc1` (stereo unspecified) displayed an IC50 in assay [1] of 152 nM. In addition, the affinity in assay [2] corresponds to a Ki of 78.2 nM.
Consider `CCC(=O)C1C(c2ccccc2C)CC2CCC1N2C` (stereo unspecified), for which the IC50 in assay [1] was 1290 nM. This compound also showed a Ki in assay [2] greater than 10000 nM.
As to `CCC(=O)C1C(c2ccc(C(C)C)cc2)CC2CCC1N2C` (stereo unspecified), the IC50 in assay [1] was 436 nM. In assay [2], this compound registered a Ki of 35.8 nM.
As for `CCC(=O)C1C(c2cccc3ccccc23)CC2CCC1N2C` (stereo unspecified), the IC50 in assay [1] was found to be 5.34 nM. This compound also returned a Ki in assay [2] of 20.9 nM.
`CCC(=O)C1C(C2CCCCC2)CC2CCC1N2C` (stereo unspecified) returned an IC50 in assay [1] of 4610 nM. This compound returned a Ki in assay [2] greater than 10000 nM.
In assay [1], `CCC(=O)C1C(CC)CC2CCC1N2C` (stereo unspecified) had an IC50 greater than 50000 nM. In assay [2], this compound showed a Ki greater than 10000 nM.
`CC(=O)C1C(c2ccccc2)CC2CCC1N2C` (stereo unspecified): the IC50 in assay [1] came out at 114 nM. In assay [2], the Ki is 1360 nM.
In the same order, the values of `CCC(=O)C1C(c2ccc(C)cc2)CC2CCC1N2C` (single isomer, unassigned; (+)) are 4.21 nM and 74 nM.
`CCC(=O)C1C(c2ccc(C)cc2)CC2CCC1N2C` (single isomer, unassigned; (-)): in assay [1], the IC50 is 1340 nM. Further, in assay [2], the Ki was greater than 10000 nM.
On the same counts, the results for `CCC(=O)C1C(c2ccc3ccccc3c2)CC2CCC1N2C` (single isomer, unassigned; (-)) are 113 nM and 484 nM.
On the same counts, the results for `CCC(=O)C1C(c2ccc(C)cc2)CC2CCC1N2C` (stereo in doubt; 12a) are 8.2 nM and 131 nM.
The compound `CCC(=O)C1C(c2ccc3ccccc3c2)CC2CCC1N2C` (stereo in doubt; 21a) displayed an IC50 in assay [1] of 0.115 nM. This compound displayed an inhibition constant (Ki) in assay [2] of 0.394 nM.
Consider `CCC(=O)C1C(c2ccc3ccccc3c2)CC2CCC1N2C` (stereo in doubt; (+)-21a), for which, in assay [1], the IC50 amounted to 0.043 nM. The compound further returned a Ki in assay [2] of 0.121 nM.

As usually defined, the IC50 is the concentration at which inhibition is half-maximal. A low value points to greater potency. As usually defined, the Ki is the dissociation constant of the complex between target and ligand, obtained from inhibition or displacement. A lower Ki goes with a stronger hold on the target. One may read the Kd as a measure of binding affinity in units of concentration.
